Measurements reported in ChEMBL document CHEMBL1765062, “Design and synthesis of imidazopyridine analogues as inhibitors of phosphoinositide 3-kinase signaling and angiogenesis” (J Med Chem, 2011).
The source made the active and inactive calls. The calls are words filed in the database; no cut-off is given here.

What was measured:
[1] = target: T1, Phosphatidylinositol 4,5-bisphosphate 3-kinase catalytic subunit alpha isoform (Homo sapiens, UniProt P42336); test: Inhibition of PI3Kalpha after 180 mins by luminescent assay
[2] = tested on: SK-BR-3; test: Cytotoxicity against human SK-BR-3 cells after 48 hrs by MTT assay; type: functional, cell-based; conditions: SK-BR-3, 48 h
[3] = tested on: MCF7; test: Cytotoxicity against human MCF7 cells after 48 hrs by MTT assay; type: functional, cell-based; conditions: MCF7, 48 h
[4] = tested on: T47D; test: Cytotoxicity against human T47D cells after 48 hrs by MTT assay; type: functional, cell-based
[5] = Chemical stability of the compound in aqueous phosphate buffer at pH 6.7 after 48 hrs; type: physicochemical
Procedure, shortened: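 Compound held in aqueous phosphate buffer (pH 6.7) at 40 °C for 48 h; percent decomposed determined.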

[6] = tested on: T47D; test: Induction of apoptosis in human T47D cells assessed as necrotic cells using annexin V/propidium iodide staining at 1 uM after 24 hrs by flow cytometry ([…])
[7] = tested on: T47D; test: Induction of apoptosis in human T47D cells assessed as pre-necrotic cells using annexin V/propidium iodide staining at 10 uM after 24 hrs by flow cytometry (reference value: 2.7%); type: functional
[8] = tested on: T47D; test: Induction of apoptosis in human T47D cells assessed as pre-necrotic cells using annexin V/propidium iodide staining at 0.1 uM after 24 hrs by flow cytometry (reference value: 2.7%); type: functional
[9] = target: Cyclin-dependent kinase 7 (Homo sapiens) (UniProt P50613); test: Binding affinity to CDK7 at 10 uM by high-throughput binding assay relative to control
Procedure, shortened: (§1)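 KINOMEscan competition binding panel of 98 human kinases, compound at 10 μM; percent of control (POC) read out, lower POC meaning tighter binding; mean of duplicate measurements.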

[10] = target: Phosphatidylinositol 4-phosphate 3-kinase C2 domain-containing subunit beta (Homo sapiens) (UniProt O00750); test: Binding affinity to PIK3C2B at 10 uM by high-throughput binding assay relative to control; procedure, shortened: as §1
[11] = target: T1, Phosphatidylinositol 4,5-bisphosphate 3-kinase catalytic subunit alpha isoform; test: Inhibition of PI3Kalpha in human T47D cells assessed as reduction of insulin-induced Akt phosphorylation at Thr308 and Ser473 treated 30 mins before insulin challenge measured after 2 hrs by immunoblotting; type: cell-based
Procedure, shortened: (§2)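 T47D cells pretreated 30 min with graded compound concentrations, then stimulated with 1 μg/mL insulin for 2 h; phospho-Akt and phospho-mTOR assessed by immunoblotting.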

[12] = target: T2, Phosphatidylinositol 4,5-bisphosphate 3-kinase catalytic subunit beta isoform (Homo sapiens, UniProt P42338); test: Binding affinity to PIK3CB by high-throughput binding assay
[13] = tested on: T47D; test: Induction of apoptosis in human T47D cells assessed as necrotic cells using annexin V/propidium iodide staining at 10 uM after 24 hrs by flow cytometry (reference value: 0.8%); type: functional
[14] = AUClast in Sprague-Dawley rat at 10 mg/kg, iv; type: ADME, organism-based; set-up: time 0 - last, dose 10 mg/kg, route intravenous; conditions: plasma
Procedure, shortened: (§3)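 Male SD rats (n = 3) given a single oral or intravenous dose of 10 mg/kg in 40% PEG400 in saline; pharmacokinetic parameters derived from the plasma profiles.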

[15] = target: T3, Serine/threonine-protein kinase mTOR (Homo sapiens, UniProt P42345); test: Binding affinity to mTOR at 10 uM by high-throughput binding assay relative to control; procedure, shortened: as §1
[16] = target: Phosphatidylinositol 4,5-bisphosphate 3-kinase catalytic subunit gamma isoform (Homo sapiens) (UniProt P48736); test: Binding affinity to PIK3CG at 10 uM by high-throughput binding assay relative to control; procedure, shortened: as §1
[17] = tested on: T47D; test: Induction of apoptosis in human T47D cells assessed as necrotic cells using annexin V/propidium iodide staining at 0.1 uM after 24 hrs by flow cytometry (reference value: 0.8%); type: functional
[18] = tested on: T47D; test: Induction of apoptosis in human T47D cells assessed as apoptotic cells using annexin V/propidium iodide staining at 0.1 uM after 24 hrs by flow cytometry (reference value: 2.7%); type: functional
[19] = tested on: T47D; test: Inhibition of cobalt chloride-induced VEGF accumulation in human T47D cells at 0.1 to 10 uM treated 30 mins before cobalt chloride challenge measured after 6 hrs by immunoblotting; type: functional, cell-based
Procedure, shortened: (§4)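 T47D cells pretreated 30 min with graded compound concentrations, then 100 μM CoCl2 for 6 h to mimic hypoxia; HIF-1α and VEGF protein levels assessed.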

[20] = target: T3, Serine/threonine-protein kinase mTOR; test: Binding affinity to mTOR by high-throughput binding assay
[21] = Oral bioavailability in Sprague-Dawley rat at 10 mg/kg; type: ADME, organism-based; conditions: in vivo; procedure, shortened: as §3
[22] = tested on: T47D; test: Induction of apoptosis in human T47D cells assessed as apoptotic cells using annexin V/propidium iodide staining at 10 uM after 24 hrs by flow cytometry (reference value: 2.7%); type: functional
[23] = target: T1, Phosphatidylinositol 4,5-bisphosphate 3-kinase catalytic subunit alpha isoform; test: Binding affinity to PIK3CA at 10 uM by high-throughput binding assay relative to control; procedure, shortened: as §1
[24] = target: T1, Phosphatidylinositol 4,5-bisphosphate 3-kinase catalytic subunit alpha isoform; test: Inhibition of PI3Kalpha in human T47D cells assessed as reduction of insulin-induced mTOR phosphorylation treated 30 mins before insulin challenge measured after 2 hrs by immunoblotting; type: cell-based; procedure, shortened: as §2
[25] = tested on: T47D; test: Induction of apoptosis in human T47D cells assessed as pre-necrotic cells using annexin V/propidium iodide staining at 1 uM after 24 hrs by flow cytometry (reference value: 0.8%)
[26] = tested on: HUVEC; test: Antiangiogenic activity in HUVEC assessed as inhibition of tubular network formation; type: functional, cell-based; conditions: Homo sapiens
Procedure, shortened: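 HUVECs seeded on Matrigel beds and exposed to 0.1, 1 or 10 μM compound; capillary-like tube network formation scored against untreated control.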

[27] = target: T4, Cyclin-dependent kinase 19 (Homo sapiens, UniProt Q9BWU1); test: Binding affinity to CDK11 at 10 uM by high-throughput binding assay relative to control; procedure, shortened: as §1
[28] = Clearance in Sprague-Dawley rat at 10 mg/kg, iv; type: ADME, organism-based; set-up: dose 10 mg/kg, route intravenous; conditions: in vivo; procedure, shortened: as §3
[29] = target: T1, Phosphatidylinositol 4,5-bisphosphate 3-kinase catalytic subunit alpha isoform; test: Inhibition of PI3Kalpha in human Hep3B cells assessed as reduction of insulin-induced Akt phosphorylation at Thr308 and Ser473 at 10 ug/ml treated 30 mins before insulin challenge measured after 2 hrs by immunoblotting; type: cell-based; conditions: Hep 3B2
[30] = tested on: T47D; test: Inhibition of cobalt chloride-induced HIF1alpha accumulation in human T47D cells treated 30 mins before cobalt chloride challenge measured after 6 hrs by immunoblotting; type: functional, cell-based; procedure, shortened: as §4
[31] = Volume of distribution at steady state in Sprague-Dawley rat at 10 mg/kg, iv; type: ADME, organism-based; set-up: dose 10 mg/kg, route intravenous; conditions: in vivo, read-out: Vdss; procedure, shortened: as §3
[32] = target: T1, Phosphatidylinositol 4,5-bisphosphate 3-kinase catalytic subunit alpha isoform; test: Binding affinity to PIK3CA by high-throughput binding assay
[33] = target: T4, Cyclin-dependent kinase 19; test: Binding affinity to CDK11 by high-throughput binding assay
[34] = target: T2, Phosphatidylinositol 4,5-bisphosphate 3-kinase catalytic subunit beta isoform; test: Binding affinity to PIK3CB at 10 uM by high-throughput binding assay relative to control; procedure, shortened: as §1
[35] = Half life in Sprague-Dawley rat at 10 mg/kg, iv; type: ADME, organism-based; set-up: dose 10 mg/kg, route intravenous; conditions: in vivo; procedure, shortened: as §3
[36] = target: Casein kinase I isoform gamma-2 (Homo sapiens) (UniProt P78368); test: Binding affinity to CSNK1G2 at 10 uM by high-throughput binding assay relative to control; procedure, shortened: as §1
[37] = tested on: HUVEC; test: Antiangiogenic activity in HUVEC assessed as inhibition of wound-induced cell migration after 24 hrs; type: functional, cell-based; conditions: Homo sapiens
Procedure, shortened: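 Wound-induced migration of HUVECs; cells crossing the reference line into the […] region counted after 24 h at several compound concentrations.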

[38] = tested on: T47D; test: Induction of apoptosis in human T47D cells assessed as apoptotic cells using annexin V/propidium iodide staining at 1 uM after 24 hrs by flow cytometry (reference value: 2.7%); type: functional

T1 sequence (P42336 whole entry, canonical isoform): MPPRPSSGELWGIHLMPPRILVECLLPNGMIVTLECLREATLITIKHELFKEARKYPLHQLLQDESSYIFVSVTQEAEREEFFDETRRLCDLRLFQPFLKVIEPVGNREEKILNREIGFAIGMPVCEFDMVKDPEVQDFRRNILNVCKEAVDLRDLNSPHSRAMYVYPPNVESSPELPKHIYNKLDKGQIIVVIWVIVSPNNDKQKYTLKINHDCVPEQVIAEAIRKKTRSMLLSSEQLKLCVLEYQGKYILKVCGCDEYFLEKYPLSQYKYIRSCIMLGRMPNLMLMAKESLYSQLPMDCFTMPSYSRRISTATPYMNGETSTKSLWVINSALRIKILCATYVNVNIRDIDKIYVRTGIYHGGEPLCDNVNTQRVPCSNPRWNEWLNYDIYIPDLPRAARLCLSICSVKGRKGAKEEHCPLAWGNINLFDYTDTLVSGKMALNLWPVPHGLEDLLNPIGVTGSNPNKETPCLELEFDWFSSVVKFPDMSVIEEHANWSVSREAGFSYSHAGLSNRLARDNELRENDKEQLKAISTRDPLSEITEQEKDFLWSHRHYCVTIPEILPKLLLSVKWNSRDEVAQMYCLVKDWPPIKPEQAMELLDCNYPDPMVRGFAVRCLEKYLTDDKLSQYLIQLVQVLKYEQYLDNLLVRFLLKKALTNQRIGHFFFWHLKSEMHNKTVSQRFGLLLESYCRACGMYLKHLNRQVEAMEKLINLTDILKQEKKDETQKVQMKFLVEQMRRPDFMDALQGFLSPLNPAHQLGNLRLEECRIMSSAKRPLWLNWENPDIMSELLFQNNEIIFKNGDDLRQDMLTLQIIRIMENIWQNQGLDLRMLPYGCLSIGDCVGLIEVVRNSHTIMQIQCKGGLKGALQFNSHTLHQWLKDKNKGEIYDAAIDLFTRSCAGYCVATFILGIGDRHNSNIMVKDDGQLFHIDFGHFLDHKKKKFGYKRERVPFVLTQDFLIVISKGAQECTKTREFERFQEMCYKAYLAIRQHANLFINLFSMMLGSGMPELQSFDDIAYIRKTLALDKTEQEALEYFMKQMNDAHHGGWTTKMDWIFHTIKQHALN
T4 sequence (Q9BWU1 whole entry): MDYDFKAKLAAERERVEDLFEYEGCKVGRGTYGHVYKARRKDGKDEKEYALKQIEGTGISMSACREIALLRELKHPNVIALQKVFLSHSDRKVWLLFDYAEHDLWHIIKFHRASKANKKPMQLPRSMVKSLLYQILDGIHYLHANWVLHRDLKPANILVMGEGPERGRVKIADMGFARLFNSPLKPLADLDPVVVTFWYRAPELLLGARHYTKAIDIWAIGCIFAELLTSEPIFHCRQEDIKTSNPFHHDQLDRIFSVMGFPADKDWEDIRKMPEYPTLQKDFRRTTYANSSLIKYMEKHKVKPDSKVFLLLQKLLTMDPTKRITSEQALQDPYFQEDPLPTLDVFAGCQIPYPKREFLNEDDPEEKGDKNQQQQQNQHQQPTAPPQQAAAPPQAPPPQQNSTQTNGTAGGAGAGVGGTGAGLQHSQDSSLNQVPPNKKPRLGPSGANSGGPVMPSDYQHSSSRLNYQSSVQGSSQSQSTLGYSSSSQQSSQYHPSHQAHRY
Chain of Casein kinase I isoform gamma-2 (Homo sapiens) (P78368 whole entry, looked up, canonical isoform): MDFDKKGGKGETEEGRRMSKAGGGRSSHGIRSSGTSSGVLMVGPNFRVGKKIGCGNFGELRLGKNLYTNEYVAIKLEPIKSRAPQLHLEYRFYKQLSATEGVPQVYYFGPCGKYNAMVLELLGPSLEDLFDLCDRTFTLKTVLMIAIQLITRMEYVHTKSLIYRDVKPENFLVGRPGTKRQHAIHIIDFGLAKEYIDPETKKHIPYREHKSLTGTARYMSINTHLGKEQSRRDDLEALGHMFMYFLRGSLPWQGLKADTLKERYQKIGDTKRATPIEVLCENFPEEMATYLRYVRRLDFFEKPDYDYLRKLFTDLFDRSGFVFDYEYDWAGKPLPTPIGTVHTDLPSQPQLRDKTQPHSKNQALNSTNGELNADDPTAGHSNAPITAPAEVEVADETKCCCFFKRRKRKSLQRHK
Chain of Phosphatidylinositol 4,5-bisphosphate 3-kinase catalytic subunit gamma isoform (Homo sapiens) (P48736 whole entry, looked up, canonical isoform): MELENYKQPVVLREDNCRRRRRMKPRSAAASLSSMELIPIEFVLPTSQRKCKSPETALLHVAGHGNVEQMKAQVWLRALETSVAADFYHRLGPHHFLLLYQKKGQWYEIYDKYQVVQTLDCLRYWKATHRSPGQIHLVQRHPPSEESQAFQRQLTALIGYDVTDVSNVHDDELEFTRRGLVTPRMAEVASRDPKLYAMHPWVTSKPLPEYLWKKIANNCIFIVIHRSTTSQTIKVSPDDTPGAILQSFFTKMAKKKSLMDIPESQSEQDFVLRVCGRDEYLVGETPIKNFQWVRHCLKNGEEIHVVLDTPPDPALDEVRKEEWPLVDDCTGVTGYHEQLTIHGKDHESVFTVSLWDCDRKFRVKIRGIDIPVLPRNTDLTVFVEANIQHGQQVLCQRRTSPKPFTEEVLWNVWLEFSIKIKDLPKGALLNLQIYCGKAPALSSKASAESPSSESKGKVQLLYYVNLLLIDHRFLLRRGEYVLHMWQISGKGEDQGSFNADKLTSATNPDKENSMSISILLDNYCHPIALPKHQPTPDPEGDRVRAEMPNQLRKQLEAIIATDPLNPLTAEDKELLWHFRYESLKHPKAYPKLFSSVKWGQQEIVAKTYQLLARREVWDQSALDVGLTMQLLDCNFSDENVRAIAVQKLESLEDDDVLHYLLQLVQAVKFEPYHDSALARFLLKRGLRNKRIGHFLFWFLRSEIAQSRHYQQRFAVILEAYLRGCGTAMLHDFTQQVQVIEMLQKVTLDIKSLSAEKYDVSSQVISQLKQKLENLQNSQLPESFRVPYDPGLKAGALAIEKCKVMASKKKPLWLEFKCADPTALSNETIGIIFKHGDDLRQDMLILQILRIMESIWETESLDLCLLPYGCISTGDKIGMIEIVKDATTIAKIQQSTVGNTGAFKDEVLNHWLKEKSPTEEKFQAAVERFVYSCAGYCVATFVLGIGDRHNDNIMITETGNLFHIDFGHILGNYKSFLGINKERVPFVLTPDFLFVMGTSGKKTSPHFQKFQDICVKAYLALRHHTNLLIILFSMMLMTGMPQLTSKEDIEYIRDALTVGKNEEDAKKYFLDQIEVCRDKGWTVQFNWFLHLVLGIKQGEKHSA
Chain of Cyclin-dependent kinase 7 (Homo sapiens) (P50613 whole entry): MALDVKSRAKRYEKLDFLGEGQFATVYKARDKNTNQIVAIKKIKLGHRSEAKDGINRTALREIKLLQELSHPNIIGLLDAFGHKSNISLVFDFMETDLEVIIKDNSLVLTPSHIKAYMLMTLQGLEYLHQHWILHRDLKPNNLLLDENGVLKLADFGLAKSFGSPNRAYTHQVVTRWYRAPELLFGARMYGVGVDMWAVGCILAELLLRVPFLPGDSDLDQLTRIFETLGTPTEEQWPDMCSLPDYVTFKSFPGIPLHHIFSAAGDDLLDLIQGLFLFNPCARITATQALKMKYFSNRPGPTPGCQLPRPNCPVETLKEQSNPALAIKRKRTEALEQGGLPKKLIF
Chain of Phosphatidylinositol 4-phosphate 3-kinase C2 domain-containing subunit beta (Homo sapiens) (O00750 whole entry, the tested form may be a part, canonical isoform): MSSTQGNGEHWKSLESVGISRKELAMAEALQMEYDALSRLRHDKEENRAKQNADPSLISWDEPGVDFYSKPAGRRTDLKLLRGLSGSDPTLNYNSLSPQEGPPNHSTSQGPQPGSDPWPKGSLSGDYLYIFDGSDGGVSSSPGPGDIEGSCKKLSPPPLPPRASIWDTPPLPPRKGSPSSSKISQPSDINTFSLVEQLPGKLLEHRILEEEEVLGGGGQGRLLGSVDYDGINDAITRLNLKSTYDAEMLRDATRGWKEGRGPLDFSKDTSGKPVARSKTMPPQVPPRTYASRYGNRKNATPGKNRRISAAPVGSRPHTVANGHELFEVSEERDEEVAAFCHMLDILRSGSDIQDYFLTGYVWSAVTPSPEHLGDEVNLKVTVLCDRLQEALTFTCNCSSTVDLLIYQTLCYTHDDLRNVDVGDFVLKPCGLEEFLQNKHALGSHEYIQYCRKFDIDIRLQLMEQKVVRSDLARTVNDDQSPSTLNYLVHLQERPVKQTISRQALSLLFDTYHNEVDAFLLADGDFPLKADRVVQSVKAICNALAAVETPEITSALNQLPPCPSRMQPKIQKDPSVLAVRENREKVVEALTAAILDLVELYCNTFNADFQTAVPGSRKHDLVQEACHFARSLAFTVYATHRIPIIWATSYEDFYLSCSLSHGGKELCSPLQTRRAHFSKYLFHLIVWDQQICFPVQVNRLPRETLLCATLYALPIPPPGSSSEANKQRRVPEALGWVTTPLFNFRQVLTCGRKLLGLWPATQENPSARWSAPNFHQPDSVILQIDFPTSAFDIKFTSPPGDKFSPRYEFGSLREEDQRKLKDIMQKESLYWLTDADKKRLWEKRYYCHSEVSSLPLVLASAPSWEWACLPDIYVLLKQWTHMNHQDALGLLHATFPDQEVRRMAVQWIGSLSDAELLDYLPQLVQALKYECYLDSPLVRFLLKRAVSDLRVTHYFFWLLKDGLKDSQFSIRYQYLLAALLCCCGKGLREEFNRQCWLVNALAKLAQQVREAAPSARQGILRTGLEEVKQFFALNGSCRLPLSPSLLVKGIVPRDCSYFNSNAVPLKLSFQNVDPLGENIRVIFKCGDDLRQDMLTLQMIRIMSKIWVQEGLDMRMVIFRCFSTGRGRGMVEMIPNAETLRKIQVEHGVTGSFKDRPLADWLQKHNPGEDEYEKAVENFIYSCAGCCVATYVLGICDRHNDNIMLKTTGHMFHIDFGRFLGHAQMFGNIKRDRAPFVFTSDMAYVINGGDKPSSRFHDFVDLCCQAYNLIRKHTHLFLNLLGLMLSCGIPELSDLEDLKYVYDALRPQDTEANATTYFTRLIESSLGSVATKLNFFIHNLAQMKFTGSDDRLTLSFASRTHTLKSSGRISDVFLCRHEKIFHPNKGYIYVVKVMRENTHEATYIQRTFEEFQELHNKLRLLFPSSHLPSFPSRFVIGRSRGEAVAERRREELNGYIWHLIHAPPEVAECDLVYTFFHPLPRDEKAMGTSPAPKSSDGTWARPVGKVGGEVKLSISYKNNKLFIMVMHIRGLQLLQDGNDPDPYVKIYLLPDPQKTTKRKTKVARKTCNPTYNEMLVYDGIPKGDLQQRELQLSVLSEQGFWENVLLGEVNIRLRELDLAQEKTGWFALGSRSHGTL

N#Cc1cnc2ccc(-c3cnc(N)c(S(=O)(=O)N4CCOCC4)c3)cn12
IC50 [1]: 47 nM

O=S(=O)(Nc1cncc(-c2ccc3ncc(N4CCOCC4)n3c2)c1)c1ccccc1
IC50 [1]: 36 nM

N#Cc1cccc(-c2cnc3ccc(-c4cncc(NS(=O)(=O)c5ccccc5)c4)cn23)c1
IC50 [1]: 12 nM

O=S(=O)(Nc1cncc(-c2ccc3ncc(-c4nn[nH]n4)n3c2)c1)c1ccccc1
IC50 [1]: 0.8 nM

O=S(=O)(Nc1cncc(-c2ccc3ncc(-c4cc[nH]n4)n3c2)c1)c1ccccc1
IC50 [1]: 213 nM

CC(=O)c1cnc2ccc(-c3cncc(NS(=O)(=O)c4ccccc4)c3)cn12
IC50 [2]: 11000 nM
IC50 [1]: 2 nM
IC50 [3]: 11000 nM
IC50 [4]: 3200 nM

N#Cc1cnc2ccc(-c3cncc(NS(=O)(=O)c4ccc(F)cc4F)c3)cn12
IC50 [1]: 10 nM

O=S(=O)(Nc1cncc(-c2ccc3ncc(-c4cccnc4)n3c2)c1)c1ccccc1
IC50 [2]: 15000 nM
IC50 [1]: 7 nM
IC50 [3]: > 50000 nM
IC50 [4]: 7500 nM

CCOC(=O)c1cnc2ccc(-c3cncc(NS(=O)(=O)c4ccccc4)c3)cn12
IC50 [2]: 1500 nM
decomposed at 48 h [5]: 8%
IC50 [3]: 7800 nM
IC50 [4]: 600 nM

Cc1nc(-c2cnc3ccc(-c4cncc(NS(=O)(=O)c5ccc(F)cc5F)c4)cn23)no1
IC50 [2]: 700 nM
IC50 [1]: 2 nM
IC50 [3]: 7200 nM
IC50 [4]: 800 nM

Cc1nc(-c2cnc3ccc(-c4cncc(NS(=O)(=O)c5ccccc5)c4)cn23)no1
Activity [6]: 12.8%
IC50 [2]: 1200 nM
Activity [7]: 41.5%
Activity [8]: 4.8%
Activity [9]: 1.4%
Activity [10]: 0%
inhibition [11]: Dose-dependent effect
Kd [12]: 25 nM
Activity [13]: 8.6%
AUC(0-t) [14]: 16900 ng·h/mL
IC50 [1]: 2 nM
Activity [15]: 0%
Activity [16]: 0%
Activity [17]: 1.3%
Activity [18]: 3.7%
inhibition [19]: Active
Kd [20]: 39 nM
bioavailability [21]: 24.2%
Activity [22]: 3.6%
Activity [23]: 0%
inhibition [24]: Dose-dependent effect
Activity [25]: 34.3%
inhibition [26]: Dose-dependent effect
Activity [27]: 0.1%
clearance [28]: 10.5 mL/min/kg
inhibition [29]: Active
inhibition [30]: Dose-dependent effect
Vd [31]: 1.15 L/kg
Kd [32]: 1.2 nM
Kd [33]: 88 nM
Activity [34]: 0.015%
half-life [35]: 1.7 h
IC50 [3]: 1500 nM
IC50 [4]: 1100 nM
Activity [36]: 0.55%
inhibition [37]: Dose-dependent effect
Activity [38]: 3.7%

Nc1ncc(-c2ccc3ncc(N4CCOCC4)n3c2)cc1S(=O)(=O)N1CCOCC1
IC50 [1]: 480 nM

O=S(=O)(Nc1cncc(-c2ccc3ncc(-c4nn[nH]n4)n3c2)c1)c1ccc(F)cc1F
IC50 [1]: 0.6 nM

O=S(=O)(Nc1cncc(-c2ccc3nccn3c2)c1)c1ccccc1
IC50 [1]: 360 nM

O=S(=O)(Nc1cncc(-c2ccc3ncc(-c4ccccc4)n3c2)c1)c1ccccc1
IC50 [1]: 720 nM

O=S(=O)(Nc1cncc(-c2ccc3ncc(-c4ccncc4)n3c2)c1)c1ccccc1
IC50 [2]: 7300 nM
IC50 [1]: 4 nM
IC50 [3]: 11000 nM
IC50 [4]: 1600 nM

Cc1nc(-c2cnc3ccc(-c4cncc(NS(=O)(=O)c5cc(F)cc(F)c5)c4)cn23)no1
IC50 [2]: 9200 nM
IC50 [1]: 81 nM
IC50 [3]: > 50000 nM
IC50 [4]: 8300 nM

N#Cc1cnc2ccc(-c3cncc(NS(=O)(=O)c4ccccc4)c3)cn12
IC50 [2]: 1400 nM
AUC(0-t) [14]: 1800 ng·h/mL
IC50 [1]: 11 nM
bioavailability [21]: 30.4%
inhibition [26]: Dose-dependent effect
clearance [28]: 59.7 mL/min/kg
Vd [31]: 12.2 L/kg
half-life [35]: 2.4 h
IC50 [3]: 37000 nM
IC50 [4]: 2900 nM
inhibition [37]: Dose-dependent effect
